Laboratory results as given in ChEMBL document CHEMBL1772982, “In vitro and in vivo trypanocidal activity of flavonoids from Delphinium staphisagria against Chagas disease” (J Nat Prod, 2011).
Active and inactive are the calls of the source.

Legend:
[1] = test system: Trypanosoma cruzi; test: Antitrypanosomal activity against metacyclic forms of Trypanosoma cruzi infected in vero cells assessed as decrease in trypomastigotes at IC25 concentration after 12 hrs; assay type: functional; set-up: scale not given: the % may be the effect or the level left
Summary of the method: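 Vero cells were seeded at 1 × 10^5 per well on coverslips, grown 2 days, then infected with metacyclic forms at 10:1. Compounds at IC25 were added at infection for 12 h at 37 °C, 5% CO2, then washed out. Cultures were kept 10 days with medium renewed every 48 h. Trypomastigotes released into the medium were counted.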

[2] = test system: Trypanosoma cruzi; test: Antitrypanosomal activity against Trypanosoma cruzi epimastigotes assessed as cytoplasmic membrane burst at IC25 concentration after 72 hrs by transmission electron microscopy; assay type: functional, organism-based
Summary of the method: (§1)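 Epimastigotes at 5 × 10^6 cells/mL were exposed to test compounds at their IC25 for 72 h. Morphology was assessed by transmission electron microscopy against untreated parasites.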

[3] = test system: Trypanosoma cruzi; test: Antitrypanosomal activity against blood trypomastigote forms of Trypanosoma cruzi infected in BALB/c mouse assessed as decrease in parasitemia at 5 mg/kg, ip administered 7 days post infection once daily for 5 days measured after 40 days post infection by […] relative to control; assay type: functional; set-up: scale not given: the % may be the effect or the level left; conditions: route intraperitoneal
Summary of the method: (§2)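 Female BALB/c mice (6–8 weeks, five per group) were infected ip with 1 × 10^3 bloodstream forms and treated ip in saline on days 7–12 post-infection; controls received vehicle. Every two days, 5 μL tail blood was diluted 1:15 in citrate/lysis buffer (pH 7.2) and parasites counted in a Neubauer chamber. Decrease is relative to the untreated infected group.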

[4] = test system: Trypanosoma cruzi; test: Antitrypanosomal activity against blood trypomastigote forms of Trypanosoma cruzi infected in BALB/c mouse assessed as decrease in parasitemia at 5 mg/kg, ip administered 7 days post infection once daily for 5 days measured on day 22 post infection by […] relative to control; assay type: functional, organism-based; set-up: dose 5 mg/kg; summary of the method: as §2
[5] = Selectivity index, ratio of IC50 for african green monkey Vero cells to IC50 for epimastigote form of Trypanosoma cruzi; assay type: toxicity, cell-based; conditions: Vero cells (versus epimastigote form of Trypanosoma cruzi), read-out: Ratio IC50
[6] = test system: Trypanosoma cruzi; test: Antitrypanosomal activity against Trypanosoma cruzi epimastigotes assessed as increase in vacuolization at IC25 concentration after 72 hrs by transmission electron microscopy; assay type: functional, organism-based; summary of the method: as §1
[7] = test system: Mus musculus; test: Toxicity in BALB/c mouse assessed as mortality at 5 mg/kg, ip; assay type: organism-based; set-up: dose 5 mg/kg, route intraperitoneal; conditions: in vivo
[8] = test system: Trypanosoma cruzi; test: Antitrypanosomal activity against blood trypomastigote forms of Trypanosoma cruzi infected in BALB/c mouse assessed as decrease in anti-parasite antibodies level at 5 mg/kg, ip administered 7 days post infection once daily for 5 days measured after […] by ELISA relative to control; assay type: functional, organism-based; set-up: dose 5 mg/kg
Summary of the method: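 Female BALB/c mice (6–8 weeks) were infected ip; groups of four received ip treatment days 7–12 post-infection. Sera taken on days 40 and 90 were diluted 1:100 and run in ELISA against excreted Fe-SOD antigen from epimastigotes, read at 490 nm. Cutoff was the mean of negative controls plus 3 SD. The change was taken as absorbance on day 90 minus day 40.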

[9] = test system: Trypanosoma cruzi; test: Antitrypanosomal activity against Trypanosoma cruzi epimastigotes assessed as dilated mitochondria at IC25 concentration after 72 hrs by transmission electron microscopy; assay type: functional, organism-based; summary of the method: as §1
[10] = test system: Trypanosoma cruzi; test: Antitrypanosomal activity against metacyclic forms of Trypanosoma cruzi infected in vero cells assessed as inhibition of infection at IC25 concentration after 12 hrs; assay type: functional
Summary of the method: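 Vero cells were seeded at 1 × 10^5 per well on coverslips, grown 2 days, and infected with metacyclic forms at 10:1, with compounds at IC25 present for 12 h at 37 °C. After washing, cultures were grown 10 days. Methanol-fixed, Giemsa-stained cells (>100 per sample) were scored for percent infected and amastigotes per cell. Results are means of four determinations.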

[11] = test system: Vero; test: Cytotoxicity against african green monkey Vero cells assessed as cell viability after 72 hrs by FACS analysis; assay type: cell-based; conditions: Chlorocebus sabaeus
[12] = test system: Trypanosoma cruzi; test: Antitrypanosomal activity against epimastigote form of Trypanosoma cruzi assessed as inhibition of parasite growth; assay type: functional, organism-based
Summary of the method: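 Exponential-phase epimastigotes at 2 × 10^6 parasites/mL were exposed to 1, 10, 25, 50 and 100 μM compound in medium containing 0.01% DMSO. Parasites were counted by hemocytometer at 24, 48 and 72 h.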

[13] = test system: Trypanosoma cruzi; test: Antitrypanosomal activity against Trypanosoma cruzi epimastigotes assessed as undulating cytoplasm membrane at IC25 concentration after 72 hrs by transmission electron microscopy; assay type: functional, organism-based; summary of the method: as §1
[14] = test system: Trypanosoma cruzi; test: Antitrypanosomal activity against blood trypomastigote forms of Trypanosoma cruzi infected in BALB/c mouse assessed as mouse survival rate at 1 mg/kg, ip administered 7 days postinfection once daily for 5 days; assay type: functional
Summary of the method: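 T. cruzi Maracay strain; groups of five female BALB/c mice (6–8 weeks, 25–30 g) infected ip with 1 × 10³ bloodstream forms. Starting day 7 post-infection, ip dosing at 1 mg/kg/day in saline for five consecutive days; infected controls received vehicle. Mortality recorded over the study alongside parasitemia, which was counted every two days from tail blood in a Neubauer chamber.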

[15] = test system: Trypanosoma cruzi; test: Antitrypanosomal activity against Trypanosoma cruzi epimastigotes assessed as shrinkage of the protozoa at IC25 concentration after 72 hrs by transmission electron microscopy; assay type: functional, organism-based; summary of the method: as §1
[16] = test system: Trypanosoma cruzi; test: Antitrypanosomal activity against Trypanosoma cruzi epimastigotes assessed as star-shaped and wavy cytoplasm membrane at IC25 concentration after 72 hrs by transmission electron microscopy; assay type: functional, organism-based; summary of the method: as §1

SMILES | Activity [1] | Activity [2] | Activity [3] | Activity [4] | selectivity ratio [5] | Activity [6] | Activity [7] | Activity [8] | Activity [9] | inhibition (INH) [10] | IC50 [11] | IC50 [12] | Activity [13] | Activity [14] | Activity [15] | survival at 1 mg/kg ([14]; route intraperitoneal) | Activity [16]
CC(=O)O[C@H]1[C@H](Oc2c(-c3ccc(O)cc3)oc3cc(O)cc(O)c3c2=O)O[C@H](CO)[C@@H](O)[C@@H]1O | 78% | Active | 23% | Active | 45.2 | Active | Non-toxic | Active | Active | 88% | 294 µM | 6.5 µM | Active | Active | Active | – | –
CC(=O)O[C@H]1[C@H](Oc2c(-c3ccc(O)cc3)oc3cc(O[C@@H]4O[C@H](CO)[C@@H](O)[C@H](O)[C@H]4O)cc(O)c3c2=O)O[C@H](CO)[C@@H](O)[C@@H]1O | 77% | – | 23% | Active | > 46.1 | Active | Non-toxic | Active | – | 85% | > 1000 µM | 21.7 µM | – | Active | Active | – | –
C[C@H]1O[C@H](Oc2cc(O)c3c(=O)c(O[C@@H]4O[C@H](CO)[C@@H](O)[C@H](O)[C@H]4O)c(-c4ccc(O)c(O)c4)oc3c2)[C@@H](O)[C@@H](O)[C@@H]1O [PETIOLAROSIDE] | 72% | – | 23% | Active | > 33 | Active | Non-toxic | Active | – | 68% | > 1000 µM | 30.3 µM | – | Active | Active | – | –
CC(=O)OC[C@H]1O[C@@H](Oc2c(-c3ccc(OC(C)=O)cc3)oc3cc(OC(C)=O)cc(OC(C)=O)c3c2=O)[C@H](OC(C)=O)[C@@H](OC(C)=O)[C@@H]1OC(C)=O [ASTRAGALIN HEPTAACETATE] | 95% | – | 23% | Active | 205 | Active | Non-toxic | Active | – | 91% | 164 µM | 0.8 µM | – | Active | Active | – | –
O=c1c(O[C@@H]2O[C@H](CO)[C@@H](O)[C@H](O)[C@H]2O)c(-c2ccc(O)cc2)oc2cc(O)cc(O)c12 [ASTRAGALIN] | 65% | Active | 23% | Active | 11.1 | Active | Non-toxic | Active | – | 64% | 174 µM | 15.7 µM | Active | Active | Active | – | –
O=C(Cn1ccnc1[N+](=O)[O-])NCc1ccccc1 [BENZNIDAZOLE] | 37% | – | – | – | – | – | – | – | – | 39% | – | – | – | – | – | 80% | –
CC(=O)OC[C@H]1O[C@@H](Oc2cc(OC(C)=O)c3c(=O)c(O[C@@H]4O[C@H](COC(C)=O)[C@@H](OC(C)=O)[C@H](OC(C)=O)[C@H]4OC(C)=O)c(-c4ccc(OC(C)=O)cc4)oc3c2)[C@H](OC(C)=O)[C@@H](OC(C)=O)[C@@H]1OC(C)=O [PAEONOSIDE DECAACETATE] | 85% | Active | 23% | Active | > 58.1 | Active | Non-toxic | Active | – | 82% | > 1000 µM | 17.2 µM | Active | Active | Active | – | Active
CC(=O)O[C@H]1[C@H](Oc2c(-c3ccc(O)c(O)c3)oc3cc(O[C@H]4O[C@H](C)[C@@H](O)[C@H](O)[C@@H]4O)cc(O)c3c2=O)O[C@H](CO)[C@@H](O)[C@@H]1O | 58% | – | 23% | Active | > 36.6 | Active | Non-toxic | Active | – | 65% | > 1000 µM | 27.3 µM | – | Active | Active | – | –
